Published values pooled from the literature.
Protocols differ between the studies behind these lines.
Cell line: HCT-116
Effect on: cell growth or viability

SMILES | method | concentration | time | measurement | result
COc1ccc(-c2cc(-c3c(OC)cccc3OC)c3c(=O)n(C)c(=O)n(C)c3n2)cc1 | MTT |  | 48 h | IC50 | 5.44 µM
Cc1nc(Nc2ccc3c(c2)C(C)(C)C(=O)N3C)c2ccccc2n1 | MTT |  |  | IC50 | > 50 µM
COc1nc(NCc2cn(-c3ccc(NC(=O)c4ccc(F)cc4)cc3)nn2)nc(OC)n1 | MTT |  | 72 h | IC50 | 0.0122 µM
COc1ccc(-c2cc(-c3cccc(Br)c3)c3c(=O)[nH]c(=O)[nH]c3n2)cc1 | MTT |  | 48 h | IC50 | 9.77 µM
COc1cc2ncnc(N(C)c3ccc4c(c3)/C(=C/c3cccc(Cl)c3)C(=O)N4C)c2cc1OC | MTT |  |  | IC50 | 7.52 µM
COc1nc(NCc2cn(-c3ccc(NC(=O)c4ccc(C)cc4)cc3)nn2)nc(OC)n1 | MTT |  | 72 h | IC50 | 0.0599 µM
Cc1ccc(-c2cc(-c3ccc(Cl)c(F)c3)c3c(=O)[nH]c(=O)[nH]c3n2)cc1 | MTT |  | 48 h | IC50 | 11.2 µM
O=C(O)c1cccnc1Nc1cccc(C(F)(F)F)c1 | CCK-8 |  | 72 h | GI50 | > 40 µM
Cc1nc(Nc2ccc3c(c2)C(C)(C)C(=O)N3)c2ccccc2n1 | MTT |  |  | IC50 | > 50 µM
COc1ccc(C(=O)Nc2ccc(-n3cc(CNc4nc(OC)nc(OC)n4)nn3)cc2)cc1 | MTT |  | 72 h | IC50 | 0.0595 µM
Cc1ccc(-c2cc(-c3ccc(Cl)c(F)c3)c3c(=O)n(C)c(=O)n(C)c3n2)cc1 | MTT |  | 48 h | IC50 | 21.4 µM
COc1nc(NCc2cn(-c3ccc(NC(=O)c4ccc([N+](=O)[O-])cc4)cc3)nn2)nc(OC)n1 | MTT |  | 72 h | IC50 | 0.0578 µM
COc1ccc(-c2cc(-c3ccccc3Cl)c3c(=O)[nH]c(=O)[nH]c3n2)cc1 | MTT |  | 48 h | IC50 | 13.4 µM
Cc1nc(Nc2ccc3c(c2)/C(=C/c2ccccc2Cl)C(=O)N3)c2ccccc2n1 | MTT |  |  | IC50 | 3.67 µM
CC(=NNC(=O)COc1ccc2c(C)c(Cc3ccccc3)c(=O)oc2c1C)c1ccc(Br)cc1 | MTT | 0.4 µg/mL |  | viability | 64.3%
C=CC(=O)c1cccnc1Nc1cc(C(F)(F)F)ccc1OCc1ccccc1 | CCK-8 |  | 72 h | GI50 | 8.72 µM
COc1ccc(-c2cc(-c3ccc(Cl)cc3)c3c(=O)n(C)c(=O)n(C)c3n2)cc1 | MTT |  | 48 h | IC50 | 7.54 µM
COc1nc(NCc2cn(-c3ccc(C(=O)Nc4ccc([N+](=O)[O-])cc4)cc3)nn2)nc(OC)n1 | MTT |  | 72 h | IC50 | 0.059 µM
COc1ccc(-c2cc(-c3ccc(C)cc3)nc3[nH]c(=O)[nH]c(=O)c23)cc1OC | MTT |  | 48 h | IC50 | 19 µM
Cc1nc(Nc2ccc3c(c2)/C(=C/c2ccccc2C)C(=O)N3C)c2ccccc2n1 | MTT |  |  | IC50 | 20.6 µM
COc1nc(NCc2cn(-c3ccc(C(=O)Nc4ccc(Br)cc4)cc3)nn2)nc(OC)n1 | MTT |  | 72 h | IC50 | 0.0279 µM
COc1cc2ncnc(Nc3ccc4c(c3)/C(=C/c3cccc(Cl)c3)C(=O)N4C)c2cc1OC | MTT |  |  | IC50 | 8.36 µM
COc1ccc(NC(=O)c2ccc(-n3cc(CNc4nc(OC)nc(OC)n4)nn3)cc2)cc1 | MTT |  | 72 h | IC50 | 0.0123 µM
COc1cc2ncnc(Nc3ccc4c(c3)/C(=C/c3ccccc3)C(=O)N4C)c2cc1OC | MTT |  |  | IC50 | 6.67 µM
COc1ccc(-c2cc(-c3ccc(C)cc3)nc3c2c(=O)n(C)c(=O)n3C)cc1OC | MTT |  | 48 h | IC50 | 20.8 µM
COc1nc(NCc2cn(-c3ccc(C(=O)Nc4ccc(C(F)(F)F)cc4)cc3)nn2)nc(OC)n1 | MTT |  | 72 h | IC50 | 0.00141 µM
